Source: ChEMBL document CHEMBL4350961, “Discovery of Pyrrolo[3,2- d]pyrimidin-4-one Derivatives as a New Class of Potent and Cell-Active Inhibitors of P300/CBP-Associated Factor Bromodomain” (J Med Chem, 2019)
Calls of active or inactive are those of the source. No cut-off for these calls is given here.

Experiments:
[1] = target: Transcription initiation factor TFIID subunit 1 (Homo sapiens) (UniProt P21675); assay: Binding affinity to human N-terminal His-tagged TAF1 bromodomain1 assessed as change in melting temperature at 10 uM by SYPRO orange dye-based fluorescence assay
Outline: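 Thermal shift with His-tagged human bromodomain at 2 μM final in 10 mM HEPES pH 7.5, 500 mM NaCl. Compound at 10 μM final with 0.1% DMSO; SYPRO Orange at 1:1000. Equilibrated 3 min at 25 °C, then heated from 25 to 95 °C at 1 °C/min. Melting temperature shift taken from fluorescence; at least duplicate.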

[2] = target: Bromodomain-containing protein 4 (Homo sapiens) (UniProt O60885); assay: Binding affinity to human partial length BRD4 bromodomain 2 long isoform (K333 to E460 residues) expressed in bacterial expression system at 1 uM by BROMOscan assay
Outline: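 BROMOscan bromodomain cross-screen run by an outside service, compound at 1 µM against 32 recombinant bromodomains. Binding given as percent of control.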

[3] = target: Tyrosine-protein kinase BTK (Homo sapiens) (UniProt Q06187); assay: Inhibition of full-length recombinant human BTK at 10 uM using KVEKIGEGTYGVVYK as substrate measured after 40 mins in presence of [gamma33P]ATP by scintillation counting method
Outline: (§1)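 Kinase panel of 422 kinases screened by Eurofins KinaseProfiler at a single test-compound concentration of 10 µM.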

[4] = target: Calcium/calmodulin-dependent protein kinase type II subunit gamma (Homo sapiens) (UniProt Q13555); assay: Inhibition of recombinant full-length human CaMK2gamma (1 to 330 residues) at 10 uM using calmodulin as substrate measured after 40 mins in presence of [gamma33P]ATP by scintillation counting method
Calcium/calmodulin-dependent protein kinase type II subunit gamma (Homo sapiens), sequence (Q13555 whole entry, the tested form may be a part): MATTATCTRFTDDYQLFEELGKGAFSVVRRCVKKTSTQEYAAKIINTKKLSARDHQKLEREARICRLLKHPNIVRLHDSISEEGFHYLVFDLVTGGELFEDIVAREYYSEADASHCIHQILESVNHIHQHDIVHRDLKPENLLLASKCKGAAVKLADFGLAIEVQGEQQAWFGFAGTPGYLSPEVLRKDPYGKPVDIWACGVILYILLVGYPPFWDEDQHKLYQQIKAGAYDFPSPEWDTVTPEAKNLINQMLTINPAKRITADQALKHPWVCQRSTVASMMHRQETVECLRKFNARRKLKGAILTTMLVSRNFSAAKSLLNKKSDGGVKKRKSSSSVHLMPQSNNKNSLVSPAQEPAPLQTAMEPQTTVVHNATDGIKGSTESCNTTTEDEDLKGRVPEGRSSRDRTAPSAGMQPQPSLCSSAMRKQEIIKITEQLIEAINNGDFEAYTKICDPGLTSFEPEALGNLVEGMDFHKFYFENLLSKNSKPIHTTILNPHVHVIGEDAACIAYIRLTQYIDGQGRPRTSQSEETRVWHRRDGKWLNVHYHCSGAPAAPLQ

[5] = test system: Calcium/calmodulin-dependent protein kinase kinase 2 (Homo sapiens), Q96RR4 [T85S]; assay: Inhibition of recombinant full-length human CAMKk2 T85S mutant at 10 uM using calmodulin as substrate measured after 40 mins in presence of [gamma33P]ATP by scintillation counting method
[6] = target: CDK12/Cyclin K (Homo sapiens) (UniProt O75909+Q9NYV4); assay: Inhibition of recombinant full length human CDK12/cyclinK at 10 uM using RSRSRSRSRSRSRSR as substrate measured after 120 mins in presence of [gamma33P]ATP by scintillation counting method; assay type: protein-complex assay
[7] = target: Ephrin type-A receptor 7 (Homo sapiens) (UniProt Q15375); assay: Inhibition of recombinant human EphA7 (613 to 909 residues) at 10 uM using KTFCGTPEYLAPEVRREPRILSEEEQEMFRDFDYIADWC as substrate measured after 40 mins in presence of [gamma33P]ATP by scintillation counting method
[8] = test system: Macrophage colony-stimulating factor 1 receptor (Homo sapiens), P07333 [Y969C]; assay: Inhibition of recombinant human FMS Y969C mutant (538 to end residues) at 10 uM using EEEEYEEEEEEYYIIEEEEEEYEEEEEEYYEEEEEEKKKK as substrate measured after 40 mins in presence of [gamma33P]ATP by scintillation counting method
Macrophage colony-stimulating factor 1 receptor (Homo sapiens), P07333 [Y969C], sequence (P07333 whole entry Y969C): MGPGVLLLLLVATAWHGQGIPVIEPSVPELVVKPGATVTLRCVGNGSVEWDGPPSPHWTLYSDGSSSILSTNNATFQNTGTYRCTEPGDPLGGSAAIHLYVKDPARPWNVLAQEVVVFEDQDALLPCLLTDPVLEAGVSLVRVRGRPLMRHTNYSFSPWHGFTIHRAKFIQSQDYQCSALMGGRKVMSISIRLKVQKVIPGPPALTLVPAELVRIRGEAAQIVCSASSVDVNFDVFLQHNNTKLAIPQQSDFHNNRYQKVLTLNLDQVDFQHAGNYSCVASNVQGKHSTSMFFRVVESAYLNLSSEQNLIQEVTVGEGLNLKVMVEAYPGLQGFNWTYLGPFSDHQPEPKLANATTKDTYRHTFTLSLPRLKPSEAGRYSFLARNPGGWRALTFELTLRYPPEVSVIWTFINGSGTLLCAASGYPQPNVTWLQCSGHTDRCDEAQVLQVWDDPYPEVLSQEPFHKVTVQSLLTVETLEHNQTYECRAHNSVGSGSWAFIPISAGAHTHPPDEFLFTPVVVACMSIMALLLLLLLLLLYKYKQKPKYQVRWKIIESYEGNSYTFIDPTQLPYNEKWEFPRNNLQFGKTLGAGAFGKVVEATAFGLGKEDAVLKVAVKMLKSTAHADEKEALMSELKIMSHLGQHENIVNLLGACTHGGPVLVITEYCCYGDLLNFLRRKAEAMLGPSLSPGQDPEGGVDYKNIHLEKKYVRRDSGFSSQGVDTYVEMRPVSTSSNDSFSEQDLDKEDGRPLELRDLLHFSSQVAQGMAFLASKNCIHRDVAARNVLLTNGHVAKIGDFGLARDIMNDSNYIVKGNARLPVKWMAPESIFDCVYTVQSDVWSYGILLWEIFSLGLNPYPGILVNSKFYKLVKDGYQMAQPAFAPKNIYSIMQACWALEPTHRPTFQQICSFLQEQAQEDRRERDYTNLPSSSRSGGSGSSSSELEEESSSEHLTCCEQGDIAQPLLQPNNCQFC

[9] = target: Insulin-like growth factor 1 receptor (Homo sapiens) (UniProt P08069); assay: Inhibition of recombinant human IGF1R (959 to end residues) at 10 uM using KKKSPGEYVNIEFG as substrate measured after 40 mins in presence of [gamma33P]ATP by scintillation counting method
Insulin-like growth factor 1 receptor (Homo sapiens), sequence (P08069 31-736 limits assumed): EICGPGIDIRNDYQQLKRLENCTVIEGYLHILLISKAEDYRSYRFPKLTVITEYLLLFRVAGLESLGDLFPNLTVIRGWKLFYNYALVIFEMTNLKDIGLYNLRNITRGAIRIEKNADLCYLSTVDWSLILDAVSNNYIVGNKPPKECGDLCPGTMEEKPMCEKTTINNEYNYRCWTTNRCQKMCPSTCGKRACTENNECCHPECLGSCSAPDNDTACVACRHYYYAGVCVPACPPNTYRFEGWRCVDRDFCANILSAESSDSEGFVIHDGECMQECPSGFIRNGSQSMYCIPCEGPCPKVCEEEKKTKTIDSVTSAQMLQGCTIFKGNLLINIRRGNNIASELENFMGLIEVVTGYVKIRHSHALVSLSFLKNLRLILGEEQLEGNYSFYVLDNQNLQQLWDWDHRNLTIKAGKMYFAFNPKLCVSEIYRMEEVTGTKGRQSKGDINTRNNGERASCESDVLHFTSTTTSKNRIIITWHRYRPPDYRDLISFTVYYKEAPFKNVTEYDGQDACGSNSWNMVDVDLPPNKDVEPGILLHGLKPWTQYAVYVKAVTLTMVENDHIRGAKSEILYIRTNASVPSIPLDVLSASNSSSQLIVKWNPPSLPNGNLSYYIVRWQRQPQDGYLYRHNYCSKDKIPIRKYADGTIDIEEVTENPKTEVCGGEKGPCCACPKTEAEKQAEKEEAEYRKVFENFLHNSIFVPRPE
Insulin-like growth factor 1 receptor (Homo sapiens), sequence (P08069 741-1367 limits assumed): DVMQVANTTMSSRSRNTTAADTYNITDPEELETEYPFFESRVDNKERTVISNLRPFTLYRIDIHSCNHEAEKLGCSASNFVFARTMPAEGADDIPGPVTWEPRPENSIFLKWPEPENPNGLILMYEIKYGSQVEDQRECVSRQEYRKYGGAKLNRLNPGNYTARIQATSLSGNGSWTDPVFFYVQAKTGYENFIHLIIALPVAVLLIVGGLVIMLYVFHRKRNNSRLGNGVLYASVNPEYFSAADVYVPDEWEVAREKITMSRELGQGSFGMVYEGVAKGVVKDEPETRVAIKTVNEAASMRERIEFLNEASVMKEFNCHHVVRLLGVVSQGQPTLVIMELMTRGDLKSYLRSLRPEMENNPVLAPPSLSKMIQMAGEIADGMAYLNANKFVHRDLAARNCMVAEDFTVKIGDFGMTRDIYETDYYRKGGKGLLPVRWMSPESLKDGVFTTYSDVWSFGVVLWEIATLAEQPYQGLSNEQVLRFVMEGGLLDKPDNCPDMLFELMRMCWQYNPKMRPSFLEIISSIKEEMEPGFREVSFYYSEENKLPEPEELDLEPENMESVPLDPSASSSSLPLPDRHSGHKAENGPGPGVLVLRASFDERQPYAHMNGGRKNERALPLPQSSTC

[10] = target: Tyrosine-protein kinase JAK2 (Homo sapiens) (UniProt O60674); assay: Inhibition of recombinant human JAK2 (808 to end residues) at 10 uM using KTFCGTPEYLAPEVRREPRILSEEEQEMFRDFDYIADWC as substrate measured after 40 mins in presence of [gamma33P]ATP by scintillation counting method
Tyrosine-protein kinase JAK2 (Homo sapiens), sequence (O60674 whole entry): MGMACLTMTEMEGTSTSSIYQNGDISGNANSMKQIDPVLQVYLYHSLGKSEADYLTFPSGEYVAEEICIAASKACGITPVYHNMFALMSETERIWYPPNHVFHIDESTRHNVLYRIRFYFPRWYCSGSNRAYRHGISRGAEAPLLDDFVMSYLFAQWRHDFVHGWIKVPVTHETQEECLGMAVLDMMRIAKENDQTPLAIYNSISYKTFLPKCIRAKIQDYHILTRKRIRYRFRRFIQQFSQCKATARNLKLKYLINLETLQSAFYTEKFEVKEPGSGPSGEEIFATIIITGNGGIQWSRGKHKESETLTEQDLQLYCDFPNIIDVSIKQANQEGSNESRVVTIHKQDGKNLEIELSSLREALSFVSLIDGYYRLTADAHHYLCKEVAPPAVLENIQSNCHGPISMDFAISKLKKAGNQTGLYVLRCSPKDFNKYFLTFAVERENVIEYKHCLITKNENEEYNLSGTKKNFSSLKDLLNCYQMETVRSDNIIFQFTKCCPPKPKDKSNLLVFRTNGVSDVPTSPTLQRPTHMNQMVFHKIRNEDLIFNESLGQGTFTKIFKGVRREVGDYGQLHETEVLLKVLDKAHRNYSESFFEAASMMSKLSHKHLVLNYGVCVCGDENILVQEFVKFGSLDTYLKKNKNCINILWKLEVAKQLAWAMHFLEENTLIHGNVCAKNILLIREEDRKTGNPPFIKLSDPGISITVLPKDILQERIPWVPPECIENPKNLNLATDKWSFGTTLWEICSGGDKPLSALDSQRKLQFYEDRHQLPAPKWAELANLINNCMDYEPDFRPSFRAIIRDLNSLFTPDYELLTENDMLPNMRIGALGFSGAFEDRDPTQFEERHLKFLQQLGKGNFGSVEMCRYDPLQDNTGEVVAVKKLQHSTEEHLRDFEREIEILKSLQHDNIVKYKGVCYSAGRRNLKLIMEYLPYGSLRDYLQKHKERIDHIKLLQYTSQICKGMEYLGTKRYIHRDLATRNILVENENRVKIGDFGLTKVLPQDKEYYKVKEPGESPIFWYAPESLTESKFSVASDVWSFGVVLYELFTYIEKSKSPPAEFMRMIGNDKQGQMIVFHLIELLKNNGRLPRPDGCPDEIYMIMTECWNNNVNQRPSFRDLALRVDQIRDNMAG

[11] = target: Mitogen-activated protein kinase 1 (Homo sapiens) (UniProt P28482); assay: Inhibition of recombinant full-length human MAPK1 at 10 uM using myelin basic protein as substrate measured after 40 mins in presence of [gamma33P]ATP by scintillation counting method
[12] = target: Mitogen-activated protein kinase kinase kinase kinase 4 (Homo sapiens) (UniProt O95819); assay: Inhibition of recombinant human MAP4K4 (1 to 328 residues) at 10 uM using RLGRDKYKTLRQIRQ as substrate measured after 40 mins in presence of [gamma33P]ATP by scintillation counting method
[13] = target: Dual specificity mitogen-activated protein kinase kinase 6 (Homo sapiens) (UniProt P52564); assay: Inhibition of recombinant human MKK6 (4 to end residues) at 10 uM using unactive SAPK2a as substrate measured after 40 mins in presence of [gamma33P]ATP by scintillation counting method
[14] = target: SRSF protein kinase 3 (Homo sapiens) (UniProt Q9UPE1); assay: Inhibition of recombinant full-length human MSSK1 at 10 uM using ERMRPRKRQGSVRRRV as substrate measured after 40 mins in presence of [gamma33P]ATP by scintillation counting method
[15] = target: [Pyruvate dehydrogenase (acetyl-transferring)] kinase isozyme 4, mitochondrial (Homo sapiens) (UniProt Q16654); assay: Inhibition of recombinant full-length human PDHK4 at 10 uM using KKKYHGHSMSDPGVSYRT as substrate measured after 40 mins in presence of [gamma33P]ATP by scintillation counting method
[Pyruvate dehydrogenase (acetyl-transferring)] kinase isozyme 4, mitochondrial (Homo sapiens), sequence (Q16654 whole entry, looked up): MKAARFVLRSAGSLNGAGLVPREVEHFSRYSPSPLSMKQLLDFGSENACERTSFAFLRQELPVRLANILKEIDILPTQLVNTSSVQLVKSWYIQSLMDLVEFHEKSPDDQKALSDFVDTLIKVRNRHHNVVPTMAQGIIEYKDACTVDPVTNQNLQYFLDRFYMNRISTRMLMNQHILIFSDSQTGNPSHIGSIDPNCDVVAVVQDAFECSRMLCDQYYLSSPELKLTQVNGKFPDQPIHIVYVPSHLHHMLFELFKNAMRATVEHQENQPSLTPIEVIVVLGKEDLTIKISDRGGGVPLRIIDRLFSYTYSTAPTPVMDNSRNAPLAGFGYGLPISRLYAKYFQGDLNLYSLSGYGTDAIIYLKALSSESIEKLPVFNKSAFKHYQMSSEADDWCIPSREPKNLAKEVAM

[16] = target: Serine/threonine-protein kinase D3 (Homo sapiens) (UniProt O94806); assay: Inhibition of recombinant full-length human PKD3 at 10 uM using KKLRRTLSVA as substrate measured after 40 mins in presence of [gamma33P]ATP by scintillation counting method
Homo sapiens = species on record: Homo sapiens; assay: Inhibition of recombinant human PRAK R291E mutant at 10 uM using KKLRRTLSVA as substrate measured after 40 mins in presence of [gamma33P]ATP by scintillation counting method
[17] = test system: Serine/threonine-protein kinase N1 (Homo sapiens), Q16512 [V901I]; assay: Inhibition of human PRK1 V901I mutant (498 to end residues) using KKLNRTLSFAEPG as substrate measured after 40 mins in presence of [gamma33P]ATP by scintillation counting method; outline: as §1
[18] = test system: Serine/threonine-protein kinase Sgk1 (Homo sapiens), O00141 [S422D]; assay: Inhibition of recombinant human SGK S422D mutant (60 to end residues) at 10 uM using GRPRTSSFAEGKK as substrate measured after 40 mins in presence of [gamma33P]ATP by scintillation counting method
Serine/threonine-protein kinase Sgk1 (Homo sapiens), O00141 [S422D], sequence (O00141 whole entry S422D, the tested form may be a part): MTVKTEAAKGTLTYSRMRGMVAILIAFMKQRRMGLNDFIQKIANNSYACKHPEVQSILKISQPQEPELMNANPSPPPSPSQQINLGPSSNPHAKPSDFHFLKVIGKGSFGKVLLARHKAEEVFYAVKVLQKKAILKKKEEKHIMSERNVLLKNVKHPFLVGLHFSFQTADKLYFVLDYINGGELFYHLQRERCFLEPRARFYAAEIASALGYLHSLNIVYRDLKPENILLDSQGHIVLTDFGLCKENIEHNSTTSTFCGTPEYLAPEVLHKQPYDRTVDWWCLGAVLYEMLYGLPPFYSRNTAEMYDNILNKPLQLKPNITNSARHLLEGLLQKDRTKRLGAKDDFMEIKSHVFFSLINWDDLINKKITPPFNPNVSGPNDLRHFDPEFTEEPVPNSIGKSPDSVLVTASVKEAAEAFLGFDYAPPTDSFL

Mus musculus = species on record: Mus musculus; assay: Inhibition of recombinant full-length mouse PI3K p110alpha/p65alpha (1 to 571 residues) at 10 uM using phosphatidylinositol-4, 5-bisphosphate as substrate measured after 40 mins by HTRF assay
[19] = target: PI3K p110 delta/p85 alpha (Mus musculus) (UniProt P26450+O35904); assay: Inhibition of recombinant full-length mouse PI3K p110delta/p85alpha at 10 uM using phosphatidylinositol-4, 5-bisphosphate as substrate measured after 40 mins by HTRF assay; assay type: protein-complex assay

CN1C[C@H](Nc2nc3cc[nH]c3c(=O)n2C)C[C@H](c2ccc3c(c2)OCCO3)C1
ΔTm [1]: 0.2 °C
Activity [2]: inactive
inhibition [3]: inactive
inhibition [4]: inactive
inhibition [5]: inactive
inhibition [6]: inactive
inhibition [7]: inactive
inhibition [8]: inactive
inhibition [9]: inactive
inhibition [10]: inactive
inhibition [11]: inactive
inhibition [12]: inactive
inhibition [13]: inactive
inhibition [14]: inactive
inhibition [15]: inactive
inhibition [16]: inactive
inhibition (Homo sapiens): inactive
inhibition [17]: inactive
inhibition [18]: inactive
inhibition (Mus musculus): inactive
inhibition [19]: inactive
